Test results: ChEMBL document CHEMBL1649392, “Synthesis of substituted 3-amino-N-phenyl-1H-indazole-1-carboxamides endowed with antiproliferative activity” (Eur J Med Chem, 2011)

Tests used:
Type in all cases: functional
[1] = tested on: A498; assay: Antiproliferative activity against human A498 cells after 48 hrs by sulforhodamine B assay; conditions: A498, 48 h
In short: (§1)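 NCI 60-cell-line panel covering nine cancer types (leukemia, non-small cell lung, colon, CNS, melanoma, ovarian, renal, prostate, breast). Compounds were first tested at a single dose, then in a five-dose screen (series starting 0.01, 0.1 …) if they met NCI threshold criteria. Reported per line: GI50 (molar concentration inhibiting 50% net growth), TGI (total growth inhibition) and LC50 (50% net cell death).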

[2] = tested on: SNB-75; assay: Antiproliferative activity against human SNB75 cells after 48 hrs by sulforhodamine B assay; conditions: SNB-75, 48 h; in short: as §1
[3] = tested on: PC-3; assay: Antiproliferative activity against human PC3 cells after 48 hrs by sulforhodamine B assay; conditions: PC-3, 48 h; in short: as §1
[4] = tested on: MDA-MB-231; assay: Antiproliferative activity against human MDA-MB-231 cells after 48 hrs by sulforhodamine B assay; conditions: MDA-MB-231, 48 h; in short: as §1
[5] = Antiproliferative activity against human Hs 578T cells after 48 hrs by sulforhodamine B assay; in short: as §1
[6] = tested on: OVCAR-8; assay: Antiproliferative activity against human OVCAR8 cells after 48 hrs by sulforhodamine B assay; conditions: OVCAR-8, 48 h; in short: as §1
[7] = tested on: HOP-92; assay: Antiproliferative activity against human HOP92 cells after 48 hrs by sulforhodamine B assay; conditions: HOP-92, 48 h; in short: as §1
[8] = tested on: NCI-H460; assay: Antiproliferative activity against human NCI-H460 cells after 48 hrs by sulforhodamine B assay; conditions: NCI-H460, 48 h; in short: as §1
[9] = tested on: SK-MEL-2; assay: Antiproliferative activity against human SK-MEL-2 cells after 48 hrs by sulforhodamine B assay; conditions: SK-MEL-2, 48 h; in short: as §1
[10] = tested on: OVCAR-5; assay: Antiproliferative activity against human OVCAR5 cells after 48 hrs by sulforhodamine B assay; conditions: OVCAR-5, 48 h; in short: as §1
[11] = tested on: Malme-3M; assay: Antiproliferative activity against human MALME-3M cells after 48 hrs by sulforhodamine B assay; in short: as §1
[12] = tested on: IGROV-1; assay: Antiproliferative activity against human IGROV1 cells after 48 hrs by sulforhodamine B assay; conditions: IGROV-1, 48 h; in short: as §1
[13] = tested on: HCT-15; assay: Antiproliferative activity against human HCT15 cells after 48 hrs by sulforhodamine B assay; conditions: HCT-15, 48 h; in short: as §1
[14] = tested on: NCI-H226; assay: Antiproliferative activity against human NCI-H226 cells after 48 hrs by sulforhodamine B assay; conditions: NCI-H226, 48 h; in short: as §1
[15] = tested on: NCI-H522; assay: Antiproliferative activity against human NCI-H522 cells after 48 hrs by sulforhodamine B assay; conditions: NCI-H522, 48 h; in short: as §1
[16] = tested on: SNB-19; assay: Antiproliferative activity against human SNB19 cells after 48 hrs by sulforhodamine B assay; conditions: SNB-19, 48 h; in short: as §1
[17] = tested on: NCI-H23; assay: Antiproliferative activity against human NCI-H23 cells after 48 hrs by sulforhodamine B assay; conditions: NCI-H23, 48 h; in short: as §1
[18] = tested on: OVCAR-4; assay: Antiproliferative activity against human OVCAR4 cells after 48 hrs by sulforhodamine B assay; conditions: OVCAR-4, 48 h; in short: as §1
[19] = tested on: DU-145; assay: Antiproliferative activity against human DU145 cells after 48 hrs by sulforhodamine B assay; conditions: DU-145, 48 h; in short: as §1
[20] = tested on: SK-OV-3; assay: Antiproliferative activity against human SKOV3 cells after 48 hrs by sulforhodamine B assay; conditions: SK-OV-3, 48 h; in short: as §1
[21] = tested on: SF-295; assay: Antiproliferative activity against human SF295 cells after 48 hrs by sulforhodamine B assay; conditions: SF-295, 48 h; in short: as §1
[22] = tested on: ACHN; assay: Antiproliferative activity against human ACHN cells after 48 hrs by sulforhodamine B assay; in short: as §1
[23] = tested on: SW-620; assay: Antiproliferative activity against human SW620 cells after 48 hrs by sulforhodamine B assay; conditions: SW-620, 48 h
In short: (§2)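 NCI 60-cell-line panel screen: single dose 10 µM first, then 5-dose testing (0.01, 0.1, … molar series). For each line, GI50 is the molar concentration giving 50% inhibition of net cell growth, TGI gives total inhibition of net growth, and LC50 gives 50% net cell death. Method follows the NCI DTP protocol.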

[24] = tested on: SK-MEL-28; assay: Antiproliferative activity against human SK-MEL-28 cells after 48 hrs by sulforhodamine B assay; conditions: SK-MEL-28, 48 h; in short: as §1
[25] = tested on: UO-31; assay: Antiproliferative activity against human UO31 cells after 48 hrs by sulforhodamine B assay; conditions: UO-31, 48 h; in short: as §2
[26] = tested on: SN12C; assay: Antiproliferative activity against human SN12C cells after 48 hrs by sulforhodamine B assay; in short: as §1
[27] = Antiproliferative activity against human […] cells after 48 hrs by sulforhodamine B assay; in short: as §1
[28] = tested on: HCT-116; assay: Antiproliferative activity against human HCT116 cells after 48 hrs by sulforhodamine B assay; conditions: HCT-116, 48 h; in short: as §1
[29] = tested on: NCI-H322M; assay: Antiproliferative activity against human NCI-H322M cells after 48 hrs by sulforhodamine B assay; in short: as §1
[30] = tested on: SF-268; assay: Antiproliferative activity against human SF268 cells after 48 hrs by sulforhodamine B assay; conditions: SF-268, 48 h; in short: as §1
[31] = tested on: CAKI-1; assay: Antiproliferative activity against human Caki1 cells after 48 hrs by sulforhodamine B assay; conditions: CAKI-1, 48 h; in short: as §1
[32] = read-out: LC50 (the source's name)

Question: With `Nc1ccc2c(c1)c(N)nn2C(=O)Nc1ccc(Cc2ccccc2)cc1` as the molecule, how does the GI50 [1] read?
Answer: 14.4 µM

Question: What about the TGI [1] of the same molecule?
Answer: 28.4 µM

Question: What about the CC50 [1, 32] of the same molecule?
Answer: 56.1 µM

Question: What about the GI50 [2] of the same molecule?
Answer: 17.4 µM

Question: And the LC50 (concentration causing 50% net cell death) [2]?
Answer: 57.1 µM

Question: And the TGI [2]?
Answer: 31.5 µM

Question: What about the GI50 [3] of the same molecule?
Answer: 4.33 µM

Question: And the TGI [3]?
Answer: 24 µM

Question: What about the CC50 [3, 32] of the same molecule?
Answer: 87 µM

Question: And the GI50 [4]?
Answer: 7.74 µM

Question: What about the TGI [4] of the same molecule?
Answer: 22.7 µM

Question: What about the CC50 [4, 32] of the same molecule?
Answer: 54.3 µM

Question: And the GI50 [5]?
Answer: 17.3 µM

Question: And the TGI [5]?
Answer: 43 µM

Question: What about the CC50 [5, 32] of the same molecule?
Answer: > 100 µM

Question: And the GI50 [6]?
Answer: 20.2 µM

Question: What about the TGI [6] of the same molecule?
Answer: > 100 µM

Question: And the CC50 [6, 32]?
Answer: > 100 µM

Question: What about the GI50 [7] of the same molecule?
Answer: 10.4 µM

Question: And the LC50 [7]?
Answer: 57.4 µM

Question: And the TGI [7]?
Answer: 24.4 µM

Question: And the GI50 [8]?
Answer: 4.64 µM

Question: What about the TGI [8] of the same molecule?
Answer: 23.8 µM

Question: What about the CC50 [8, 32] of the same molecule?
Answer: > 100 µM

Question: And the GI50 [9]?
Answer: 26.1 µM

Question: And the TGI [9]?
Answer: 48.5 µM

Question: And the CC50 [9, 32]?
Answer: 90.1 µM

Question: What about the GI50 [10] of the same molecule?
Answer: 22.6 µM

Question: And the TGI [10]?
Answer: 60.5 µM

Question: What about the CC50 [10, 32] of the same molecule?
Answer: > 100 µM

Question: What about the GI50 [11] of the same molecule?
Answer: 18 µM

Question: And the LC50 (concentration causing 50% net cell death) [11]?
Answer: > 100 µM

Question: And the TGI [11]?
Answer: 89.8 µM

Question: What about the GI50 [12] of the same molecule?
Answer: 16.4 µM

Question: What about the TGI [12] of the same molecule?
Answer: 54.1 µM

Question: What about the CC50 [12, 32] of the same molecule?
Answer: > 100 µM

Question: What about the GI50 [13] of the same molecule?
Answer: 2.75 µM

Question: What about the LC50 (concentration causing 50% net cell death) [13] of the same molecule?
Answer: 50.5 µM

Question: And the TGI [13]?
Answer: 14.2 µM

Question: And the GI50 [14]?
Answer: 16.1 µM

Question: And the TGI [14]?
Answer: 38.3 µM

Question: And the CC50 [14, 32]?
Answer: 91.4 µM

Question: What about the GI50 [15] of the same molecule?
Answer: 14.7 µM

Question: What about the LC50 (concentration causing 50% net cell death) [15] of the same molecule?
Answer: > 100 µM

Question: What about the TGI [15] of the same molecule?
Answer: 39.6 µM

Question: And the GI50 [16]?
Answer: 13.9 µM

Question: And the TGI [16]?
Answer: 27.3 µM

Question: And the CC50 [16, 32]?
Answer: 53.6 µM

Question: And the GI50 [17]?
Answer: 16.9 µM

Question: And the TGI [17]?
Answer: 39.5 µM

Question: And the CC50 [17, 32]?
Answer: 92.4 µM

Question: And the GI50 [18]?
Answer: 8.29 µM

Question: And the TGI [18]?
Answer: 24.1 µM

Question: What about the CC50 [18, 32] of the same molecule?
Answer: 63.2 µM

Question: And the GI50 [19]?
Answer: 10.9 µM

Question: And the TGI [19]?
Answer: 24 µM

Question: What about the CC50 [19, 32] of the same molecule?
Answer: 52.6 µM

Question: And the GI50 [20]?
Answer: 15.3 µM

Question: And the TGI [20]?
Answer: 37.7 µM

Question: And the CC50 [20, 32]?
Answer: 92.8 µM

Question: What about the GI50 [21] of the same molecule?
Answer: 3.96 µM

Question: What about the LC50 [21] of the same molecule?
Answer: 45.4 µM

Question: What about the TGI [21] of the same molecule?
Answer: 15.1 µM

Question: What about the GI50 [22] of the same molecule?
Answer: 3.37 µM

Question: What about the TGI [22] of the same molecule?
Answer: 13.7 µM

Question: And the CC50 [22, 32]?
Answer: 39.6 µM

Question: And the GI50 [23]?
Answer: 4.48 µM

Question: And the TGI [23]?
Answer: 18.7 µM

Question: And the CC50 [23, 32]?
Answer: 58.5 µM

Question: What about the GI50 [24] of the same molecule?
Answer: 13.7 µM

Question: And the TGI [24]?
Answer: 27.8 µM

Question: And the CC50 [24, 32]?
Answer: 56.2 µM

Question: And the GI50 [25]?
Answer: 4.72 µM

Question: And the TGI [25]?
Answer: 32.6 µM

Question: And the CC50 [25, 32]?
Answer: > 100 µM

Question: And the GI50 [26]?
Answer: 13.4 µM

Question: What about the TGI [26] of the same molecule?
Answer: 30.9 µM

Question: And the CC50 [26, 32]?
Answer: 71.1 µM

Question: What about the GI50 [27] of the same molecule?
Answer: 5.14 µM

Question: What about the TGI [27] of the same molecule?
Answer: 35 µM

Question: And the CC50 [27, 32]?
Answer: > 100 µM

Question: What about the GI50 [28] of the same molecule?
Answer: 6.79 µM

Question: And the LC50 (concentration causing 50% net cell death) [28]?
Answer: 50 µM

Question: And the TGI [28]?
Answer: 20.8 µM

Question: And the GI50 [29]?
Answer: 13 µM

Question: What about the TGI [29] of the same molecule?
Answer: 27.5 µM

Question: What about the CC50 [29, 32] of the same molecule?
Answer: 58.3 µM

Question: And the GI50 [30]?
Answer: 13 µM

Question: What about the TGI [30] of the same molecule?
Answer: 30.7 µM

Question: And the CC50 [30, 32]?
Answer: 72.5 µM

Question: And the GI50 [31]?
Answer: 4.3 µM

Question: And the TGI [31]?
Answer: 26.8 µM

Question: And the CC50 [31, 32]?
Answer: > 100 µM
